# Hits are enriched below; roughly 4.1% of the tested compounds scored in any of these assays.
# hERG rescue – hERG rescue from dofetilide block, primary screen, cell-based, CHO-hERG, FluxOR thallium flux, dofetilide IC70 | dofetilide IC70 present | Voltage-gated inwardly rectifying potassium channel KCNH2 (Homo sapiens), Q12809 | activation (rescue from dofetilide block), less the hit threshold, % at 10 µM | 310,000 tested, 0.51% active;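 active = activation above the mean of controls blocked by dofetilide plus 5 SD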;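 note: thallium influx through hERG after potassium depolarization seen as dye fluorescence rise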
# KCNK9 inh – KCNK9 potassium channel inhibitors, primary screen, HEK293 cells, thallium flux; FluxOR thallium flux fluorescence; active compounds read low; 310,000 tested, 1.2% active; B-score at 10 µM; Potassium channel subfamily K member 9 (Homo sapiens), Q9NPC2;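 active = ratio B-score over 3 SD below the library mean, with starting fluorescence within 5 SD of its mean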;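 note: negative B-score means less thallium flux so channel inhibition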
# KCNQ1 pot – potentiators or activators of KCNQ1 channel, primary screen, cell-based, thallium flux, high-throughput; AID 2648, 2010; 310,000 tested, 0.35% active; B-score at 10 µM; Potassium voltage-gated channel subfamily KQT member 1 (Homo sapiens), P51787; CHO-K1 KCNQ1, thallium flux FluxOR fluorescence; active compounds read high;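 active = fluorescence ratio B-score, a plate-corrected score, at least three library SD, with initial intensity B-score within 5 SD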
#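 assay system = KCNQ1-transfected CHO-K1 cells | medium = assay buffer with matched DMSO | probe or stimulus = depolarizing K+/Tl+ stimulus, K2SO4 and Tl2SO4 each 12.5 mM in 5x stock | dosing = single dose | incubation = dye 90 min, compound 20 min, room temperature | detection = kinetic FluxOR fluorescence, 10 s baseline plus 110 s post-stimulus | evaluation = ratio B score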
# KCNK3 inh – human KCNK3 channel inhibitors, primary screen, CHO cells, FluxOR thallium flux, B-score. Potassium channel subfamily K member 3 (Homo sapiens), O14649. FluxOR fluorescence; active compounds read low. B-score at 10 µM. 340,000 tested, 0.84% active. AID 602410, 2012;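 active = B-score under library mean minus 4 SD, starting fluorescence ratio at most library mean plus 5 SD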;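 note: more negative B-score means stronger inhibition of thallium flux through KCNK3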
# Cl transport mod – KCC2 cotransporter modulators, thallium flux, primary screen, cell-based, HEK293 KCC2, FluoZin-2 fluorescence, MLSMR | 190,000 tested, 2.2% active | B-score of Tl+ flux slope (higher = more flux/activation; lower = inhibition) at 10 µM | KCC2 cells, thallium flux FluoZin-2 fluorescence;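 active = thallium flux slope and its plate-corrected score both differing from the plate sample mean at a set confidence after two filtering rounds, in either direction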;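 note: slope of fluorescence scaled to starting intensity during 10 to 20 s after thallium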
# KCNQ1 block – inhibitors of human KCNQ1 channel, primary screen, cell-based, thallium flux, high-throughput | Potassium voltage-gated channel subfamily KQT member 1 (Homo sapiens), P51787 | CHO-K1 KCNQ1, FluxOR thallium flux fluorescence; active compounds read high | B-score at 10 µM | 310,000 tested, 1.3% active | AID 2642, 2010;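 active = compounds whose thallium flux B-score, printed positive for inhibition, exceeds three library SD while starting fluorescence stays within three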;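 note: channel opened by potassium depolarization with thallium stimulus after 20 min compound exposure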
# KCNQ1 block val – KCNQ1 potassium channel inhibitors, confirmation, cell-based, Tl flux, duplicate; shares compounds with KCNQ1 block; KCNQ1 cell line, FluxOR thallium flux fluorescence; inhibition, % at 10 µM; 1,600 tested, 93% active;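 active = primary screen active, with duplicate mean exceeding buffer control mean plus 3 SD of buffer wells, cut at about 28% in these data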;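 note: 0% = buffer control ratio and 100% = XE991 inhibitor control ratio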
# CHO Tl flux – thallium flux effects in parental CHO cells, counter-screen for KCNQ1 inhibitor project, cell-based, Tl flux; parental CHO-K1, FluxOR thallium flux fluorescence ratio; active compounds read low; zero means no signal rise above baseline; 1,600 tested, 21% active; fluorescence ratio (Tl flux) at 10 µM; AID 588366, 2011; shares compounds with KCNQ1 block;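 active = mean of duplicate thallium-flux fluorescence ratios in parental host cells more than 5 SD below the buffer control mean, cut at about 0.38 in these data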;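 note: ratio is peak minus minimum fluorescence divided by baseline fluorescence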
# KCNQ1 ephys val – KCNQ1 channel inhibitors, confirmation, orthogonal assay, cell-based, automated electrophysiology. shares compounds with KCNQ1 block. KCNQ1-CHO cells, automated patch clamp current. calls only at 10 µM. 490 tested, 20% active;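 active = KCNQ1 current drop exceeding 3 SD of negative control wells, seen in both duplicate runs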;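 note: steady state current during a 2 s step from -80 to +40 mV; negative values mean current inhibition and positive values mean potentiation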
# KCNQ2 inh – KCNQ2 channel inhibition, selectivity assay for KCNQ1 inhibitor project, cell-based | shares compounds with KCNQ1 block | KCNQ2 cells, FluxOR thallium flux fluorescence | inhibition, % at 10 µM | 1,600 tested, 71% active;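 active = mean percent inhibition of the KCNQ2 thallium signal more than 5 SD above the buffer-only control wells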;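 note: KCNQ2 expressed in CHO cells; 0% = buffer control wells and 100% = XE-991 inhibitor control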
# KCNQ1-KCNE1 inh – KCNQ1/KCNE1 channel inhibition, selectivity assay for KCNQ1 inhibitor project, CHO-K1 cells, thallium flux, FluxOR; shares compounds with KCNQ1 block; FluxOR thallium flux fluorescence; inhibition, % at 10 µM; 1,600 tested, 77% active; AID 652147, 2013;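 active = mean percent inhibition of duplicate wells above the buffer-only control mean plus 3 SD of those controls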;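 note: 0% = buffer only wells and 100% = XE-991 inhibitor control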
# The depositor's hits bear a star; i = inactive; / = no result given; + = active, no number.
SMILES,hERG rescue,KCNK9 inh,KCNQ1 pot,KCNK3 inh,Cl transport mod,KCNQ1 block,KCNQ1 block val,CHO Tl flux,KCNQ2 inh,KCNQ1-KCNE1 inh,others
Cc1ccc(CN=C(Nc2ccccc2)NC2CCCCC2)cc1,-4.4,i,i,i,0.158,9*,67.5*,0.529,i,41.0%*,
O=C(Nc1ccc(Br)c(C(F)(F)F)c1)c1ccccc1,-14.2,-7.74*,i,i,-2.16,6*,125.0*,0.396,136.7%*,109.5%*,KCNQ1 ephys val=i
CCOC(=O)N/N=C/c1c[nH]c2ccccc12,-5.2,i,i,i,/,i,/,/,/,/,
COC(=O)c1ccc(NC(=O)c2ccc(NC(=O)c3ccco3)cc2)cc1,-4.1,i,i,i,/,6*,0.0,0.508,i,55.0%*,
CCc1ccccc1NC(=O)c1ccc(S(=O)(=O)NCC2CCCO2)cc1 (stereo not drawn),-8.6,i,i,i,/,i,/,/,/,/,
Cc1cc(C(=O)N/N=C/C=C/c2ccc(Br)cc2)n[nH]1,-4.5,i,i,i,/,i,/,/,/,/,
CCc1cc(C(c2ccc(F)cc2)N2CCOCC2)c(NC(=O)c2ccccc2)s1 (stereo not drawn),-6.7,i,i,i,-1.16,10*,100.0*,0.366*,99.3%*,154.5%*,
O=[N+]([O-])c1ccccc1NCCNc1ncc(C(F)(F)F)cc1Cl,-1.6,i,i,i,/,i,/,/,/,/,
CC(C)c1ccc(N(C(=O)c2ccc3c(c2)OCO3)C2C=CS(=O)(=O)C2)cc1 (stereo not drawn),-11.3,i,i,i,/,i,/,/,/,/,
O=C(Nc1ccc2c(c1)OCCO2)c1cc(F)c(F)cc1Cl,-1.3,i,i,i,/,i,/,/,/,/,
COc1ccc(C(F)(F)F)cc1N/C=C\c1nnnn1-c1ccccc1,-14.6,i,i,i,-0.529,9*,98.5*,0.42,64.0%*,79.0%*,KCNQ1 ephys val=i
COc1cccc(C(=O)Nc2ccc3nc(N4CCOCC4)cc(C)c3c2)c1,-16.4,i,i,i,-2.2,7*,+,0.458,i,i,KCNQ1 ephys val=i
COc1ccc(CCNc2ncnc3sc(C)cc23)cc1OC,-19.3,i,i,i,/,11*,133.0*,0.444,80.0%*,82.5%*,KCNQ1 ephys val=i
O=C(NC1CCN(S(=O)(=O)c2ccc(Cl)cc2)CC1)c1cccnc1,-5.9,i,i,i,/,i,/,/,/,/,
CN(C1CCCCC1)S(=O)(=O)c1ccc(SCC(=O)NC(C)(C)C)nc1,/,/,/,i,/,/,/,/,/,/,
N/C(=N\OC(=O)c1ccc([N+](=O)[O-])cc1)c1cccnc1,-6.4,i,i,i,0.315,i,/,/,/,/,
